What was measured:
Assay type in all cases: functional, cell-based
L1210 = assay: Cytotoxicity against mouse L1210 cells after 48 hrs by MTT assay; conditions: L1210, 48 h
Procedure, shortened: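 Mouse L-1210 leukemia cells in RPMI 1640 with 10% FCS, gentamycin 50 µg/mL and 0.02 M HEPES; seeded at 1.5 × 10^3 cells/mL, drug added after 24 h, then 48 h further incubation. Cell number relative to untreated control by tetrazolium dye method; IC50 from concentration-survival curves by non-linear (quasi-Newton) fitting, mean of at least three experiments.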

NALM-6 = assay: Cytotoxicity against human NALM6 cells after 48 hrs by MTT assay; conditions: NALM-6, 48 h
Procedure, shortened: (§1)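 HL-60 (promyelocytic) and NALM-6 (lymphoblastic) human leukemia cells in RPMI 1640 with 10% heat-inactivated FBS, streptomycin/penicillin, 37 °C, 5% CO2; exponentially growing cells seeded 8 × 10^3/well. Compounds from fresh DMSO stocks diluted in medium, 10^-7 to 10^-3 M, 46 h, then MTT 2 h; formazan dissolved in 20% SDS/50% DMF pH 4.7, A562/630. IC50 from concentration-response curves, ≥3 experiments.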

HL-60 = assay: Cytotoxicity against human HL60 cells after 48 hrs by MTT assay; conditions: HL-60, 48 h; procedure, shortened: as §1

## C=C1C(=O)O[C@H](C)[C@@H]1c1ccc(C)cc1 (relative stereo)
L1210
  IC50: 5.5 µM
NALM-6
  IC50: 5.97 µM
HL-60
  IC50: 5.62 µM

## C=C1C(=O)O[C@@H](C)[C@@H]1c1ccc(OC)cc1 (relative stereo)
L1210
  IC50: 1.95 µM
NALM-6
  IC50: 5.42 µM
HL-60
  IC50: 5.56 µM

## C=C1C(=O)OC(C)CC1c1ccc(Br)cc1 (stereo not drawn)
L1210
  IC50: 1.75 µM
NALM-6
  IC50: 4.51 µM
HL-60
  IC50: 4.77 µM

## C=C1C(=O)O[C@H](C)[C@@H]1c1ccc([N+](=O)[O-])cc1
L1210
  IC50: 1.9 µM
NALM-6
  IC50: 3.77 µM
HL-60
  IC50: 21.7 µM

## C=C1C(=O)O[C@@H](C)[C@@H]1c1ccc(C)cc1 (relative stereo)
L1210
  IC50: 1.5 µM
NALM-6
  IC50: 4.39 µM
HL-60
  IC50: 5.01 µM

## C=C1C(=O)OC(C)CC1c1ccc([N+](=O)[O-])cc1 (stereo not drawn)
L1210
  IC50: 1.2 µM
NALM-6
  IC50: 3.42 µM
HL-60
  IC50: 6.12 µM

## C=C1C(=O)O[C@H](C)[C@@H]1c1ccc(OC)cc1 (relative stereo)
L1210
  IC50: 4.4 µM
NALM-6
  IC50: 5.59 µM
HL-60
  IC50: 4.82 µM

## C=C1C(=O)O[C@@H](C)[C@@H]1c1ccc2c(c1)OCO2 (relative stereo)
L1210
  IC50: 0.8 µM
NALM-6
  IC50: 5 µM
HL-60
  IC50: 5.35 µM

## C=C1C(=O)OC(C)CC1c1ccc(OC)cc1 (stereo not drawn)
L1210
  IC50: 0.8 µM
NALM-6
  IC50: 5.76 µM
HL-60
  IC50: 5.95 µM

## C=C1C(=O)OC(C)CC1c1ccccc1OC (stereo not drawn)
L1210
  IC50: 2.1 µM
NALM-6
  IC50: 6.26 µM
HL-60
  IC50: 6.44 µM

## C=C1C(=O)OC(C)CC1C(C)C (stereo not drawn)
L1210
  IC50: 44.4 µM
NALM-6
  IC50: 56.4 µM
HL-60
  IC50: 61.2 µM

## C=C1C(=O)OC(C)CC1c1ccc2c(c1)OCO2 (stereo not drawn)
L1210
  IC50: 7 µM
NALM-6
  IC50: 5.46 µM
HL-60
  IC50: 5.52 µM

## C=C1C(=O)O[C@@H](C)[C@@H]1c1ccc(Br)cc1 (relative stereo)
L1210
  IC50: 0.58 µM
NALM-6
  IC50: 1.1 µM
HL-60
  IC50: 6.66 µM

## C=C1C(=O)OC(C)CC1C1CCCCC1 (stereo not drawn)
L1210
  IC50: 13 µM
NALM-6
  IC50: 15.8 µM
HL-60
  IC50: 40.6 µM

## C=C1C(=O)O[C@H](C)[C@@H]1c1ccc2c(c1)OCO2 (relative stereo)
L1210
  IC50: 1.4 µM
NALM-6
  IC50: 4.7 µM
HL-60
  IC50: 33.3 µM

## C=C1C(=O)O[C@H](C)[C@@H]1c1ccc(Br)cc1 (relative stereo)
L1210
  IC50: 7.8 µM
NALM-6
  IC50: 4.25 µM
HL-60
  IC50: 4.28 µM

Reference: ChEMBL document CHEMBL1154747, “Synthesis and cytotoxic evaluation of beta-alkyl or beta-aryl-delta-methyl-alpha-methylene-delta-lactones. Comparison with the corresponding gamma-lactones” (Eur J Med Chem, 2010)
